PREPL inhibitor: inhibits the human prolyl oligopeptidase-like enzyme; Q4J6C6; recombinant PREPL, fluorescence polarization activity-based probe; inhibition, % at 5.96 µM; hit rate 0.68% among 320,000; AID 2751; in the data active = inhibition above about 43%;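 note: 0% = enzyme with DMSO and 100% = wells lacking enzyme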
Apaf-1 inh: blocks human Apaf-1 apoptosome activity. AID 489030. reconstituted apoptosome caspase-3 activity, DEVD-Rh110 fluorescence. hit rate 0.71% among 330,000. inhibition, % at 20 µM; active = inhibition of at least 40% at 20 µM;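 note: plate controls were DMSO wells for no effect and DEVD-CHO caspase inhibitor wells for full effect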
Target sequence (O14727 whole entry, looked up): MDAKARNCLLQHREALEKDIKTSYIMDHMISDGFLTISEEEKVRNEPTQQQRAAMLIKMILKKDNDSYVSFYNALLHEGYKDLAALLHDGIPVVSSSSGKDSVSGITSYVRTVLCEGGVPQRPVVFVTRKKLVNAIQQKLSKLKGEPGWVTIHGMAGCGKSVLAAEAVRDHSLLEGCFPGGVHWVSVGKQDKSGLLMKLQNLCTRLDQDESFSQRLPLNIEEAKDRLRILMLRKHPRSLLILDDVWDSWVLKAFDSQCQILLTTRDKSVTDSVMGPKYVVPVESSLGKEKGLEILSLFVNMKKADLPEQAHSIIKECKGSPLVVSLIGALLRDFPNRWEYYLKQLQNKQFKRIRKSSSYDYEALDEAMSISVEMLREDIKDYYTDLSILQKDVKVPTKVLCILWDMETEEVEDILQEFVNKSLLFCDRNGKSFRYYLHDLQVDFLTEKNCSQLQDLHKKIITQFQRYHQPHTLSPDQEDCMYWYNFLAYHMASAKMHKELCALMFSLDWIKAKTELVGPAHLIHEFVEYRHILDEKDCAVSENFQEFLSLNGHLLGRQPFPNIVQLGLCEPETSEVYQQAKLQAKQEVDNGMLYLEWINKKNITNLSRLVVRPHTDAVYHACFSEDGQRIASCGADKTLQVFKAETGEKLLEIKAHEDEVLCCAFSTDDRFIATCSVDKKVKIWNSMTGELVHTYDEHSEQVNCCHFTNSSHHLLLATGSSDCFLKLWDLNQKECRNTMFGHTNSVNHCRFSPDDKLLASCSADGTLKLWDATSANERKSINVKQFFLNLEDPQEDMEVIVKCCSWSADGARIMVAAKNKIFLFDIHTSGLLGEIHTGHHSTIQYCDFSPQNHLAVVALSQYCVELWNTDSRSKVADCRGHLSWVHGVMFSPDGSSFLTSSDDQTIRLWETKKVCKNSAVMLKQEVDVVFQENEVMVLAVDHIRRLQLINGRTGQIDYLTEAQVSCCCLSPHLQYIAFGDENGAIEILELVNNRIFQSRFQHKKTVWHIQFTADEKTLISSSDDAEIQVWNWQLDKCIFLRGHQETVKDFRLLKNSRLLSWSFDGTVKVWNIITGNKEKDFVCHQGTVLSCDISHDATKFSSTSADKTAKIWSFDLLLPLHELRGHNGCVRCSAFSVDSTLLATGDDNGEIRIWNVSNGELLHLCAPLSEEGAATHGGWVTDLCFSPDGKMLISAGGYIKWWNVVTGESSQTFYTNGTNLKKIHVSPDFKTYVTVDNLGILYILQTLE
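Assay system – apoptosome proteins · Medium – Hepes buffer, pH 7.5 · Also added – cytochrome c with DEVD-Rh110 · Timing – 30 min compound preincubation, 50 min activation, room temperature · Detection – Rh110 fluorescence, excitation 480 nm, emission 540 nm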
UBC13 inh: human UBC13 polyubiquitination inhibition; P61088; UBC13 polyubiquitin chain formation, TR-FRET; inhibition, % at 20 µM; hit rate 0.47% among 330,000; in the data active = inhibition above about 45%, passing the limit was not always enough; inconclusive = no clear call, values can overlap the other calls
UCH37 inh: inhibitors of human deubiquitinating enzyme UCH37; Q9Y5K5; purified proteasome/UCH37, Ub-AMC cleavage fluorescence; inhibition, % (no concentration beside the values); hit rate 0.33% among 330,000; AID 588478;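 active = mean inhibition over replicate wells above about 20%, limit read from the data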;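 note: 0% = compound-free wells with enzyme and 100% = wells lacking proteasome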
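Schedule: 30 min plus 25 min, room temperature / Material: human UCH37 within purified proteasomes / Technique: AMC fluorescence intensity at 355/460 nm / Buffer or medium: pH 7.4 Tris-HCl (50 mM) with ovalbumin, ATP-MgCl2, DTT / Controls: wells without proteasome as full block, compound-free enzyme plus substrate as uninhibited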
Casp3 UBC13 ctr: counter-screen for UBC13 inhibitors: human caspase-3 inhibition; shares compounds with UBC13 inh; Recombinant caspase-3, Caspase-Glo 3/7 luminescence, 60 min; inhibition, % at 20 µM; hit rate 4% among 1,400;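 active = mean inhibition across replicates above about 26%, limit read from the data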;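 note: plate controls were DMSO with caspase-3 for no effect and DMSO wells lacking enzyme for full effect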
UBC13 confirm: human UBC13 polyubiquitin inhibition, confirmed | shares compounds with UBC13 inh | UBC13 polyubiquitination, TR-FRET, biochemical | inhibition, % at 10 µM | hit rate 68% among 1,400 | AID 488859; in the data active = inhibition above about 45%; inconclusive = no clear call, values can overlap the other calls
* marks the source's active call; other numbers are inactive results; ? = inconclusive; . = no result shown. Rows were chosen to be rich in hits. Some 1.5% of all compounds tested hit in one or more screens of this group.

SMILES	PREPL inhibitor	Apaf-1 inh	UBC13 inh	UCH37 inh	Casp3 UBC13 ctr	UBC13 confirm
COc1ccc(C(=O)OCC(=O)NC2CCCCCC2)cc1OC	6	-39	66*	1	1	5
CN1CCN(C(=O)CCN2C(=O)/C(=C/c3ccccc3Cl)SC2=S)CC1	-34	1	69*	10	-3	87*
Cc1cc(C(=O)NN=Cc2ccco2)c2ccccc2n1	.	.	.	2	.	.
CC1CCCC(C)N1CCCNC(=O)C1CCCN(c2ncnc3c2nc2n3CCCCC2)C1 (stereo not drawn)	28	9	56*	0	2	88*
COc1ccc(C=Nn2cnc3c(sc(=S)n3-c3ccccc3)c2=O)cc1	.	.	.	3	.	.
COc1ccc(C(=O)Nn2c(SCC(=O)NCc3ccco3)nc3ccccc3c2=O)cc1	-6	0	71*	1	25	74*
O=C(CSCc1ccc([N+](=O)[O-])cc1)N/N=C/c1cccnc1	-7	-1	86*	.	-1	96*
CSc1nccc(Nc2ccccc2)c1C#N	-13	-8	47*	1	-1	?
Cc1cccc(NC(=O)c2cc(-c3ccc(C)s3)nc3ccccc23)n1	-2	0	47*	-87	3	40
CC1=NNC(=O)C1CC(=O)NN=C/C(Br)=C/c1ccccc1 (stereo not drawn)	.	.	.	6	.	.
O=C(C1=C[C@H](c2ccccc2)C[C@H](OCc2ccc(CO)cc2)O1)N1CCN(Cc2ccccc2)CC1	35	14	-1	0	.	.
Cc1ccc2nc(NN=Cc3ccc([N+](=O)[O-])o3)nc(-c3ccccc3)c2c1	.	.	.	4	.	.
COc1ccc(CCN2CCC(Nc3nc4ccccc4n3Cc3ccc(F)cc3)CC2)cc1	38	56*	48*	4	1	27
COC(=O)C(C(C)=O)C1=CC(=NS(=O)(=O)c2ccc(C)cc2)c2ccccc2C1=O (stereo not drawn)	.	.	.	0	.	.
Cc1cc(NC(=O)c2cc(-c3ccc(C)s3)nc3ccccc23)no1	0	7	40	-107	.	.
ON=C(CN(O)/C=C1/C=CC=N1)c1cccs1	.	.	.	4	.	.
CCOc1cc(C=Nn2cnnc2)ccc1OS(=O)(=O)c1ccc(C)cc1	.	.	.	6	.	.
CCOc1cc2c(C#N)c(N3CCNCC3)nc(N)c2c(N)n1	31	21	63*	-288	24	105*
CN(C)N=Nc1ccc(S(=O)(=O)N=C(O)c2ccccc2)cc1	.	.	.	12	.	.
O=C(CCNC(=O)Cn1ccc2ccccc2c1=O)NCCN1CCc2ccccc2C1	14	5	0	1	.	.
COC1(OC)C(=NO)C(=NO)CCC1O (stereo not drawn)	.	.	.	1	.	.
COc1ccc(CC(C)=NNC(=S)Nc2ccccc2)cc1	.	.	.	4	.	.
C=C(C)CN(CC)c1nc(N)c2c(N)nc3c(c2c1C#N)CC(=O)N3C12CC3CC(CC(C3)C1)C2	28	16	-42	-66	.	.
CCCCCCCNC(=O)C1(CC2CC(c3cccc(Br)c3)=NO2)CCN(C(=O)C2(C)CC2)CC1 (stereo not drawn)	2	20	20	-4	.	.
CC(C)(C)c1ccc2c(c1)C(=O)c1ccccc1C2=O	17	17	54*	5	96*	19
SMILES	PREPL inhibitor	Apaf-1 inh	UBC13 inh	UCH37 inh	Casp3 UBC13 ctr	UBC13 confirm
Cc1ccc(-c2nc3cnccn3c2Nc2ccc3c(c2)OCO3)o1	-3	27	-2	-9	.	.
CCCCN(CC)CCCNC(=O)c1cc2c(=O)n(C)c3ccccc3c2n1C	-43	13	49*	-2	-4	36
CN1CCN(C(=O)C2CCN(c3ncnc4c3nc3n4CCCCC3)CC2)CC1	-2	-4	86*	5	5	101*
Cc1ccc(CS(=O)(=O)c2ncc(Cl)c(C(=O)Nc3nnc(C(C)C)s3)n2)cc1	3	2	50*	.	1	63*
Cc1cccc(NC(=O)COC(=O)COc2ccc3c(c2)CCC3)c1	0	0	2	4	.	.
Oc1cccc(C=NN2CCN(C3c4ccccc4-c4ccccc43)CC2)c1	.	.	.	0	.	.
COC(=O)c1ccc(CNC(=O)COC(=O)c2cc(Cl)ccc2O)cc1	-7	-8	52*	-8	-5	44
Cc1onc(-c2ccccc2)c1C(=O)Nc1cccc2nsnc12	5	-4	49*	-16	1	45
COc1ccc(-c2cc(C#N)nc(N3CCNCC3)n2)cc1	-60	-5	98*	-28	-3	74*
Oc1c(C(c2cccs2)N2CCN(c3cccc(Cl)c3)CC2)sc2ncnn12 (stereo not drawn)	6	13	53*	0	-3	7
O=C(NCC1CCN(Cc2ccc(Cl)cc2)CC1)C1CCCN(c2ncnc3c2nc2n3CCCCC2)C1 (stereo not drawn)	24	5	78*	4	-1	101*
COc1ccc(C=NN2C(C)CCCC2C)cc1OC (stereo not drawn)	.	.	.	5	.	.
COc1cccc(NC(=O)CSc2nc3ccccc3c(=O)n2CCCC(=O)NCCCN2CCOCC2)c1	-8	-1	61*	0	-3	79*
CCC(C)Sc1ccc(-c2nc3ccccn3c2NCc2ccccc2)cc1OC (stereo not drawn)	16	36	22	-249	.	.
C=CCNC(=S)NN=Cc1ccccc1OCCOc1ccccc1	.	.	.	-1	.	.
CCOC(=O)c1ccc(NC(=O)c2nc[nH]c2C(=O)N[C@@H](C)C(=O)OC(C)(C)C)cc1	-5	31	58*	6	-4	38
O=C(CCc1ccccc1)NNC(=O)CCc1ccccc1	-1	4	-4	4	.	.
COc1cc(C=NNC(=O)c2ccc(C)nc2)ccc1OC(=O)c1cccc(F)c1	.	.	.	6	.	.
CCn1c2ccccc2c2nc3ccccc3nc21	1	7	66*	-44	48*	-1
O=C(COc1ccc2ccc(=O)oc2c1)Nc1ccc(CCO)cc1	-9	-3	0	3	.	.
COc1cc2c(cc1OC)C1=C(C#N)CCC(=NS(=O)(=O)c3ccccc3)N1CC2	.	.	.	9	.	.
CCC(=O)NC(c1cc(Cl)c2ccccc2c1O)C1CC1 (stereo not drawn)	-1	9	84*	1	-1	72*
CCSc1ccccc1C(=O)N1CCN(Cc2ccc3c(c2)OCO3)CC1	14	-16	99*	3	-1	9
Cc1cccc(OCCCC(=O)NNC(=O)c2ccccn2)c1	20	-8	75*	.	-3	16
COc1ccc(/C=C/C(=O)NCC(=O)NN=Cc2cc(Br)ccc2OCc2ccccc2)cc1	.	.	.	2	.	.
N#C/C(=C/c1cn(-c2ccccc2)nc1-c1cccc(OCc2ccccc2)c1)C(=O)NCCCn1ccnc1	-8	6	48*	-43	-1	56*

Screening results: PubChem BioAssay, several laboratories
